{"source": "paper PMC8566757", "about": "(Food Chemistry: X, 2021)", "key": {"[1]": {"experiment": "Scavenging of DPPH radicals and initial scavenging rate", "details": "for DPPH activity: 20 min, 25 °C, pH 5.5", "summary_of_the_method": "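DPPH (3 mM ethanolic stock) was mixed with 100 mM acetate buffer (pH 5.5) and ethanol. Test compound (10 mM DMSO stock) was added, with DMSO as control, and kept at 25 °C for 20 min. Absorbance was read at 517 nm (ε = 8.32 X 103). The initial rate came from the absorbance drop just after compound addition. Runs were done ≥3 times.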"}, "xanthine oxidase [2]": {"molecular_target": "T1, xanthine oxidase (Bos taurus, UniProt P80457)", "T1 sequence (P80457 whole entry)": "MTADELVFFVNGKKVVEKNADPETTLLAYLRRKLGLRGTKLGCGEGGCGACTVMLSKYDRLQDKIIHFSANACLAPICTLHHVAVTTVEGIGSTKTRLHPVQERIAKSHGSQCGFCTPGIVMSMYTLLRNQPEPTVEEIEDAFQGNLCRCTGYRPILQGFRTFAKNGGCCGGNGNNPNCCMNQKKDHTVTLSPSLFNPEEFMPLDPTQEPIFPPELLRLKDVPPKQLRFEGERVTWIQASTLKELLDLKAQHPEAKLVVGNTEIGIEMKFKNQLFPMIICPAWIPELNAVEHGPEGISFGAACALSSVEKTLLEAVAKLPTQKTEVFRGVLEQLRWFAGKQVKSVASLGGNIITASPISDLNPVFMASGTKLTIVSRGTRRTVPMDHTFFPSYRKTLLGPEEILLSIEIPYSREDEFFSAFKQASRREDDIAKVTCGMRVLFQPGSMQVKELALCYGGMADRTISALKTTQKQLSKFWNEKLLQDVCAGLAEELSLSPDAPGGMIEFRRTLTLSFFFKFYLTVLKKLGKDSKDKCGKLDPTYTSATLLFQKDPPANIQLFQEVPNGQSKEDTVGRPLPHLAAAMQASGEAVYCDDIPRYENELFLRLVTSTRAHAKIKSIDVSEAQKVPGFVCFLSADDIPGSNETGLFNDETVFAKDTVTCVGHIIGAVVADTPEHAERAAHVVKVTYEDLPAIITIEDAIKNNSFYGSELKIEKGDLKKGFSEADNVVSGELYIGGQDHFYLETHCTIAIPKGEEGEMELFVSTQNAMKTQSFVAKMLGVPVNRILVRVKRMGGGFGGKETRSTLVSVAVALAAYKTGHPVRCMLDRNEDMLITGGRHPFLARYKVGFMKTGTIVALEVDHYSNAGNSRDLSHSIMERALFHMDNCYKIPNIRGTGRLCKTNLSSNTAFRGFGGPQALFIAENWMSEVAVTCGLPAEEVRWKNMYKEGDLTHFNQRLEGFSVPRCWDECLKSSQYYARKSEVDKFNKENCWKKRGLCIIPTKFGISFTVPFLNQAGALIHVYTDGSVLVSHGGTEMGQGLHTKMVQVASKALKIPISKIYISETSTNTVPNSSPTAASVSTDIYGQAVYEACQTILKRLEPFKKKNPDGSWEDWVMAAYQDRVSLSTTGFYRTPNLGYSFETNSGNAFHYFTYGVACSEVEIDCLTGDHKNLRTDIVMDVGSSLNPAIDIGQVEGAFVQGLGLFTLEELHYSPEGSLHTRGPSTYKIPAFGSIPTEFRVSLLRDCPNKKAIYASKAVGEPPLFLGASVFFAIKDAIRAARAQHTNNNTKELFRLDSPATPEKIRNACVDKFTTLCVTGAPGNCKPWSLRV", "experiment": "Uric acid formation catalyzed by XO", "type": "biochemical", "summary_of_the_method": "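Xanthine oxidase (Grade IV) was run in 40 mM sodium carbonate with 0.1 mM EDTA, pH 10.0, at 25 °C. Xanthine was 0–200 µM, and test compound came from a 10 mM DMSO stock. Start with 0.04 unit XO and record uric acid at 293 nm for 60 s. Rate came from the linear rise, against a DMSO control. IC50 was taken at 200 µM xanthine. Mode and kinetic parameters were fitted from ≥3 separate runs.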"}, "xanthine oxidase [3]": {"molecular_target": "T1, xanthine oxidase", "experiment": "O2- generation catalyzed by XO", "type": "biochemical"}}, "data": [{"smiles": "Oc1ccc(/C=C/c2cc(O)cc(O)c2)cc1", "note": "[Resveratrol (1), Resveratrol]", "values": [{"measurement": "DPPH activity", "setting": "[1]", "value": "0.72 ± 0.27 DPPH molecules / a molecule of stilbene compound"}, {"measurement": "IC50", "setting": "xanthine oxidase [2]", "value": "34 ± 4", "unit": "µM"}, {"measurement": "Ki", "setting": "xanthine oxidase [2]", "value": "7.7 ± 0.7", "unit": "µM"}, {"measurement": "Inhibition kinetics (mode) of uric acid formation", "setting": "xanthine oxidase [2]; versus xanthine", "value": "competitive inhibition"}, {"measurement": "IC50", "setting": "xanthine oxidase [3]", "value": "21 ± 3", "unit": "µM"}, {"measurement": "Ki", "setting": "xanthine oxidase [3]", "value": "7.1 ± 1", "unit": "µM"}]}, {"smiles": "OC[C@H]1O[C@@H](Oc2cc(O)cc(/C=C/c3ccc(O)cc3)c2)[C@H](O)[C@@H](O)[C@@H]1O", "note": "[Resveratrol-3-glucoside (2), Resveratrol-3-glucoside]", "values": [{"measurement": "DPPH activity", "setting": "[1]", "value": "0.59 ± 0.15 DPPH molecules / a molecule of stilbene compound"}, {"measurement": "IC50", "setting": "xanthine oxidase [2]", "value": "> 50", "unit": "µM"}, {"measurement": "IC50", "setting": "xanthine oxidase [3]", "value": "49 ± 1", "unit": "µM"}, {"measurement": "Ki", "setting": "xanthine oxidase [3]", "value": "19 ± 2", "unit": "µM"}]}, {"smiles": "COc1cc(/C=C/c2ccc(O)cc2)cc(OC)c1", "note": "[Pterostilbene (5), Pterostilbene]", "values": [{"measurement": "DPPH activity", "setting": "[1]", "value": "0.74 ± 0.10 DPPH molecules / a molecule of stilbene compound"}, {"measurement": "IC50", "setting": "xanthine oxidase [2]", "value": "> 50", "unit": "µM"}, {"measurement": "IC50", "setting": "xanthine oxidase [3]", "value": "124 ± 16", "unit": "µM"}, {"measurement": "Ki", "setting": "xanthine oxidase [3]", "value": "43 ± 5", "unit": "µM"}]}, {"smiles": "Oc1cc(O)cc(/C=C/c2ccc(O)c(O)c2)c1", "note": "[Piceatannol (6), Piceatannol]", "values": [{"measurement": "DPPH activity", "setting": "[1]", "value": "2.45 ± 0.13 DPPH molecules / a molecule of stilbene compound"}, {"measurement": "Initial rate of DPPH scavenging", "setting": "[1]; after the addition of sample solution", "value": 3.75, "unit": "µmol/L/s"}, {"measurement": "IC50", "setting": "xanthine oxidase [2]", "value": "15 ± 5", "unit": "µM"}, {"measurement": "Ki", "setting": "xanthine oxidase [2]", "value": "6.7 ± 1.6", "unit": "µM"}, {"measurement": "IC50", "setting": "xanthine oxidase [3]", "value": "4.5 ± 0.4", "unit": "µM"}, {"measurement": "Ki", "setting": "xanthine oxidase [3]", "value": "2.2 ± 0.1", "unit": "µM"}, {"measurement": "K’i, inhibition of O2- generation using xanthine oxidase", "setting": "xanthine oxidase [3]; mixed type kinetics, xanthine 0 – 200 µM, pH 10.0", "value": "21.1 ± 1.0", "unit": "µM"}, {"measurement": "Inhibition kinetics (mode) of O2- generation", "setting": "xanthine oxidase [3]; xanthine 0 – 200 µM", "value": "mixed type"}]}]}
